Laboratory results: ChEMBL document CHEMBL4325893, “Synthesis and antibacterial profiles of targeted triclosan derivatives” (2019)
≈ marks a conversion by molar mass, not a printed value.

Tests used:
[1] = system: Salmonella enteritidis; experiment: Antibacterial activity against Salmonella enterica subspecies enterica serotype Enteritidis 13076 after 18 hrs; format: functional, Salmonella enterica subsp. enterica serovar Enteritidis; settings: Salmonella enterica, 13076, 18 h
Summary of the method: (§1)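 Broth microdilution in Nutrient Broth No. 2; stocks in ethanol diluted to 0.01–128 µg/ml (triclosan) or 0.25–256 µg/ml (glycosides). Overnight 37 °C NB2 cultures diluted 1 in 10^4 in saline and added to the dilutions. Incubation at 37 °C with agitation, OD read every 15 min; MIC is the lowest concentration preventing any OD rise after 18 h.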

[2] = system: Staphylococcus epidermidis; experiment: Antibacterial activity against Staphylococcus epidermidis 155 after 18 hrs; format: functional; settings: Staphylococcus epidermidis, 155, 18 h; summary of the method: as §1
[3] = Antibacterial activity against Salmonella enterica subspecies enterica serotype Poona NCTC 4840 after 18 hrs; format: functional, Salmonella enterica subsp. enterica serovar Poona; settings: NCTC 4840, 18 h; summary of the method: as §1
[4] = system: Escherichia coli; experiment: Antibacterial activity against Escherichia coli ATCC 35218 after 18 hrs; format: functional; settings: ATCC 35218, 18 h; summary of the method: as §1
[5] = Antibacterial activity against Salmonella enterica subspecies enterica serotype Pullorum OCC 273 after 18 hrs; format: functional, Salmonella enterica subsp. enterica serovar Pullorum; settings: OCC 273, 18 h; summary of the method: as §1
[6] = system: Escherichia hermannii; experiment: Antibacterial activity against Escherichia hermannii 33650 after 18 hrs; format: functional; settings: Atlantibacter hermannii, 33650, 18 h; summary of the method: as §1
[7] = system: Streptococcus viridans; experiment: Antibacterial activity against Streptococcus viridans OCC 234 after 18 hrs; format: functional; settings: OCC 234, 18 h
Summary of the method: (§2)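 Broth microdilution in Nutrient Broth No. 2. Ethanol stocks were diluted in broth to 0.01–128 µg/ml for triclosan and 0.25–256 µg/ml for glycosides. Overnight 37°C NB2 cultures were diluted 1 in 10^4 in saline and added to the wells. Plates were incubated at 37°C with OD read every 15 min after agitation. MIC was the lowest concentration giving no OD increase at 18 h.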

[8] = system: Enterococcus faecium; experiment: Antibacterial activity against Enterococcus faecium ATCC 19434 after 18 hrs; format: functional; settings: ATCC 19434, 18 h; summary of the method: as §1
[9] = system: Staphylococcus epidermidis; experiment: Antibacterial activity against Staphylococcus epidermidis ATCC 14990 after 18 hrs; format: functional; settings: ATCC 14990, 18 h; summary of the method: as §1
[10] = system: Escherichia coli; experiment: Antibacterial activity against Escherichia coli 700728 after 18 hrs; format: functional; settings: Escherichia coli, 700728, 18 h; summary of the method: as §1
[11] = system: Staphylococcus aureus; experiment: Antibacterial activity against Staphylococcus aureus NCTC 13758 after 18 hrs; format: functional; settings: NCTC 13758, 18 h; summary of the method: as §1
[12] = system: Streptococcus pneumoniae; experiment: Antibacterial activity against Streptococcus pneumoniae ATCC 49619 after 18 hrs; format: functional; settings: ATCC 49619, 18 h; summary of the method: as §2
[13] = system: Bacillus cereus; experiment: Antibacterial activity against Bacillus cereus ATCC 14579 after 18 hrs; format: functional; settings: ATCC 14579, 18 h; summary of the method: as §1
[14] = system: Bacillus subtilis; experiment: Antibacterial activity against Bacillus subtilis NCTC 10073 after 18 hrs; format: functional; settings: NCTC 10073, 18 h; summary of the method: as §1
[15] = system: Staphylococcus aureus; experiment: Antibacterial activity against Staphylococcus aureus ATCC 6538P after 18 hrs; format: functional; summary of the method: as §1
[16] = system: Citrobacter freundii; experiment: Antibacterial activity against Citrobacter freundii 8090 after 18 hrs; format: functional; settings: Citrobacter freundii, 8090, 18 h; summary of the method: as §1
[17] = system: Streptococcus pneumoniae; experiment: Antibacterial activity against Streptococcus pneumoniae 6305 after 18 hrs; format: functional; settings: Streptococcus pneumoniae, 6305, 18 h; summary of the method: as §2
[18] = system: Escherichia coli; experiment: Antibacterial activity against Escherichia coli ATCC 25922 after 18 hrs; format: functional; settings: ATCC 25922, 18 h; summary of the method: as §1
[19] = system: Staphylococcus aureus; experiment: Antibacterial activity against Staphylococcus aureus OCC 104 after 18 hrs; format: functional; settings: OCC 104, 18 h; summary of the method: as §1
[20] = system: Staphylococcus haemolyticus; experiment: Antibacterial activity against Staphylococcus haemolyticus OCC 2223 after 18 hrs; format: functional; settings: OCC 2223, 18 h; summary of the method: as §2
[21] = system: Staphylococcus aureus; experiment: Antibacterial activity against Staphylococcus aureus ATCC 29213 after 18 hrs; format: functional; settings: ATCC 29213, 18 h; summary of the method: as §1
[22] = system: Klebsiella aerogenes; experiment: Antibacterial activity against Enterobacter aerogenes ATCC 13048 after 18 hrs; format: functional; settings: ATCC 13048, 18 h; summary of the method: as §1
[23] = Antibacterial activity against Salmonella enterica subspecies enterica serotype Arizonae OCC 706 after 18 hrs; format: functional, Salmonella enterica subsp. enterica serovar Arizonae; settings: OCC 706, 18 h; summary of the method: as §1
[24] = Antibacterial activity against Salmonella enterica subspecies enterica serotype Nottingham NCTC 7832 after 18 hrs; format: functional, Salmonella enterica subsp. enterica serovar Nottingham; settings: NCTC 7832, 18 h; summary of the method: as §1
[25] = Antibacterial activity against Salmonella enterica subspecies enterica serotype Infantis OCC 2133 after 18 hrs; format: functional, Salmonella enterica subsp. enterica serovar Infantis; settings: OCC 2133, 18 h; summary of the method: as §1
[26] = system: Escherichia coli; experiment: Antibacterial activity against Escherichia coli ATCC 11775 after 18 hrs; format: functional; summary of the method: as §1
[27] = system: Citrobacter freundii; experiment: Antibacterial activity against Citrobacter freundii OCC 851 after 18 hrs; format: functional; settings: OCC 851, 18 h; summary of the method: as §1
[28] = system: Hafnia alvei; experiment: Antibacterial activity against Hafnia alvei 13337 after 18 hrs; format: functional; settings: Hafnia alvei, 13337, 18 h; summary of the method: as §1
[29] = system: Staphylococcus aureus; experiment: Antibacterial activity against Staphylococcus aureus OCC 106 after 18 hrs; format: functional; settings: OCC 106, 18 h; summary of the method: as §1

SMILES: OC[C@H]1O[C@@H](Oc2cc(Cl)ccc2Oc2ccc(Cl)cc2Cl)[C@H](O)[C@@H](O)[C@H]1O
- MIC [1]: 2 to 16 µg/mL (≈ 4.43 to 35.4 µM)
- MIC [2]: 0.5 µg/mL (≈ 1.11 µM)
- MIC [3]: 2 to 16 µg/mL (≈ 4.43 to 35.4 µM)
- MIC [4]: 0.5 to 32 µg/mL (≈ 1.11 to 70.8 µM)
- MIC [5]: 2 to 16 µg/mL (≈ 4.43 to 35.4 µM)
- MIC [6]: 2 µg/mL (≈ 4.43 µM)
- MIC [7]: 256 µg/mL (≈ 567 µM)
- MIC [8]: > 256 µg/mL
- MIC [9]: 0.5 µg/mL (≈ 1.11 µM)
- MIC [10]: 0.5 to 32 µg/mL (≈ 1.11 to 70.8 µM)
- MIC [11]: 0.5 µg/mL (≈ 1.11 µM)
- MIC [12]: 128 µg/mL (≈ 283 µM)
- MIC [13]: 256 µg/mL (≈ 567 µM)
- MIC [14]: 32 µg/mL (≈ 70.8 µM)
- MIC [15]: 0.5 µg/mL (≈ 1.11 µM)
- MIC [16]: 8 µg/mL (≈ 17.7 µM)
- MIC [17]: 128 µg/mL (≈ 283 µM)
- MIC [18]: 0.5 to 32 µg/mL (≈ 1.11 to 70.8 µM)
- MIC [19]: 0.5 µg/mL (≈ 1.11 µM)
- MIC [20]: 0.5 µg/mL (≈ 1.11 µM)
- MIC [21]: 0.5 µg/mL (≈ 1.11 µM)
- MIC [22]: 8 µg/mL (≈ 17.7 µM)
- MIC [23]: 2 to 16 µg/mL (≈ 4.43 to 35.4 µM)
- MIC [24]: 2 to 16 µg/mL (≈ 4.43 to 35.4 µM)
- MIC [25]: 2 to 16 µg/mL (≈ 4.43 to 35.4 µM)
- MIC [26]: 0.5 to 32 µg/mL (≈ 1.11 to 70.8 µM)
- MIC [27]: 8 µg/mL (≈ 17.7 µM)
- MIC [28]: 0.5 µg/mL (≈ 1.11 µM)
- MIC [29]: 0.5 µg/mL (≈ 1.11 µM)
